Measured values collected from several papers.
Lines come from different studies, so protocols differ. pEC50: −log10 of the molar value.
Organism: Plasmodium falciparum
Effect on: parasite growth

Compound	technique	strain	time	setting	pEC50
Cc1c2oc3c(C)ccc(C(=O)N[C@@H]4C(=O)N[C@H](C(C)C)C(=O)N5CCC[C@H]5C(=O)N(C)CC(=O)N(C)[C@@H](C(C)C)C(=O)O[C@@H]4C)c3nc-2c(C(=O)N[C@@H]2C(=O)N[C@H](C(C)C)C(=O)N3CCC[C@H]3C(=O)N(C)CC(=O)N(C)[C@@H](C(C)C)C(=O)O[C@@H]2C)c(N)c1=O	SYBR Green	3D7	–	blood stage	6.00
CN1CCCN(S(=O)(=O)c2ccc(-c3ccc4ncnc(Nc5ccc(OCc6cccc(F)c6)c(Cl)c5)c4c3)cc2)CC1	SYBR Green	W2	–	drug-resistant strain, blood stage	7.28
COc1ccc(-n2ccnc2SCC(=O)Nc2cccc(C(F)(F)F)c2)c(OC)c1	SYBR Green	3D7	–	–	7.05
Fc1cccc(COc2ccc(Nc3ncnc4ccc(-c5cccc(N6CCOCC6)c5)cc34)cc2Cl)c1	SYBR Green	W2	–	drug-resistant strain, blood stage	6.17
N#Cc1c(F)cccc1N1CCN(c2ccc(O)cc2)CC1	SYBR Green	3D7	72 h	–	< 4.90
Cc1cc(N[C@H]2CCc3ccc(Cl)cc3C2)n2nc(C(C)(F)F)nc2n1	–	K1	–	drug-resistant strain, blood stage	8.77
CCN(CC)CCCC(C)Nc1ccnc2cc(Cl)ccc12 (centres unmarked)	SYBR Green	TM90	72 h	drug-resistant strain, blood stage	7.05
COc1cc2[nH]c(C)c(-c3ccccc3)c(=O)c2cc1Cl	–	W2	–	drug-resistant strain, blood stage	7.58
C[C@H]1[C@@H](O)O[C@@H]2O[C@@]3(C)CC[C@H]4[C@H](C)CC[C@@H]1[C@@]24OO3	SYBR Green	3D7	–	–	8.45
Cc1cc(NC2Cc3cc(F)c(F)cc3C2)n2nc(C(C)(F)F)nc2n1	–	DD2	–	drug-resistant strain, blood stage	7.37
COc1cc2[nH]c(C)c(-c3ccc(Oc4ccc(OC(F)(F)F)cc4)cc3)c(=O)c2cc1Cl	SYBR Green	TM90	72 h	drug-resistant strain, blood stage	9.00
